Consider 43 compounds from ChEMBL document CHEMBL2146381, “Structure-activity relationship (SAR) study of ethyl 2-amino-6-(3,5-dimethoxyphenyl)-4-(2-ethoxy-2-oxoethyl)-4H-chromene-3-carboxylate (CXL017) and the potential of the lead against multidrug resistance in cancer treatment” (J Med Chem, 2012).

Assay [1] relates to HL-60. The assay is described as follows: Cytotoxicity against human HL60 cells assessed as cell viability after 48 hrs by celltiter-blue assay. The assay is classed as functional, cell-based. The following applies: HL-60, 48 h. A digest of the protocol: (§1)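 Tumour cell growth inhibition was measured in vitro, following the lab's established procedure. IC50 values are the mean of at least two independent experiments, each run in triplicate.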
For orientation: Alamar Blue is a resazurin reagent that responds to reducing activity.

In assay [2] the test system is K562. The assay is described as follows: Ratio of IC50 for human K562/HHT300 cells to IC50 for human K562 cells. It is filed as functional. A digest of the protocol: (§2)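 Each resistant subline and its matched parental line were tested in the same growth-inhibition assay, with IC50 taken as the mean of at least two independent experiments in triplicate. The MDR/parental IC50 ratio is reported as relative sensitivity: above 1 means resistance, below 1 means collateral sensitivity. Parental lines came from different sources for each resistant pair.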

Assay [3] concerns HL-60. The assay is described as follows: Ratio of IC50 for daunorubicin-resistant human HL60 cells to IC50 for human HL60 cells. It is filed as functional. The procedure, abridged:
as §2

Assay [4] has as its system CCRF-CEM. Kind of assay: Ratio of IC50 for human CCRF-CEM/VM-1-5 cells IC50 for human CCRF-CEM cells. The assay is classed as functional. The procedure, abridged:
as §2

Assay [5] relates to HL-60. Kind of assay: Ratio of IC50 for doxorubicin-resistant human HL60 cells to IC50 for human HL60 cells. It is filed as functional. The procedure, abridged:
as §2

The subject of assay [6] is CCRF-CEM. Kind of assay: Cytotoxicity against human CCRF-CEM cells assessed as cell viability after 48 hrs by celltiter-blue assay. The assay is classed as functional, cell-based. The procedure, abridged: as §1
The test system of assay [7] is HL-60. The assay is described as follows: Ratio of IC50 for human HL60/MX2 cells to IC50 for human HL60 cells. The assay is classed as functional. The procedure, abridged: as §2
Assay [8] deals with K562. Kind of assay: Cytotoxicity against human K562 cells assessed as cell viability after 48 hrs by celltiter-blue assay. Conditions: K562, 48 h. The assay is classed as functional, cell-based. A digest of the protocol: as §1
The subject of assay [9] is K562. Kind of assay: Ratio of IC50 for doxorubicin-resistant human K562 cells to IC50 for human K562 cells. The assay is classed as functional. The procedure, abridged:
as §2

The test system of assay [10] is HL-60. The assay is described as follows: Ratio of IC50 for human HL60/ADR cells to IC50 for human HL60 cells. The assay is classed as functional. A digest of the protocol: as §2
Assay [11] has as its system CCRF-CEM. Kind of assay: Ratio of IC50 for human CCRF-CEM/C2 cells IC50 for human CCRF-CEM cells. The assay is classed as functional. The procedure, abridged:
as §2

Assay [12] relates to CCRF-CEM. Kind of assay: Ratio of IC50 for human CCRF-CEM/VLB100 cells IC50 for human CCRF-CEM cells. The assay is classed as functional. The procedure, abridged:
as §2

A value given as a limit tells only on which side of the number the result lay.

With `CCOC(=O)CC1C(C(=O)OCC)=C(N)Oc2ccc(-c3cccc(N)c3)cc21` (racemic), the IC50 (commonly the concentration at which inhibition is half-maximal) in [1] was determined as 20.2 µM.
As for `COc1cccc2c1C(=O)c1c(O)c3c(c(O)c1C2=O)C[C@@](O)(C(=O)CO)C[C@@H]3O[C@H]1C[C@H](N)[C@H](O)[C@H](C)O1` [DOXORUBICIN], the “Ratio IC50” value is above 20 in assay [2]; above 50 in assay [3]; above 15 in assay [4]; above 100 in assay [5]; 5.3 in [7]; above 10 in [9]. Also, the “Ratio IC50” value in assay [10] was above 15; in [11], 6.7. The IC50 is 0.11 µM in assay [6], 0.44 µM in assay [8] and 0.04 µM in assay [1].
`C#CCOC(=O)CC1C(C(=O)OCC#C)=C(N)Oc2ccc(-c3ccc(NCC)cc3)cc21` (racemic): in [1], the half-maximal inhibitory concentration (IC50) worked out at 7.27 µM.
Consider `C#CCOC(=O)CC1C(C(=O)OCC)=C(N)Oc2ccc(-c3ccc(NCC)cc3)cc21` (racemic), for which the IC50 in assay [1] came out at 33 µM.
On the same count and under the same terms, with `C#CCOC(=O)CC1C(C(=O)OCC)=C(N)Oc2ccc(-c3cccc(NCC)c3)cc21` (racemic) the figure was 17.2 µM.
The same measure, in the same setting: with `CCOC(=O)CC1C(C(=O)OCC)=C(N)Oc2ccc(-c3cccc(C(N)=O)c3)cc21` (racemic) the figure was 5.4 µM; with `C#CCOC(=O)CC1C(C(=O)OCC)=C(N)Oc2ccc(-c3cccc(NC)c3)cc21` (racemic), 7.13 µM; with `CCOC(=O)CC1C(C(=O)OCC)=C(N)Oc2ccc(-c3ccccc3F)cc21` (racemic), 73 µM.
Turning to `CCOC(=O)CC1C(C(=O)OCC)=C(N)Oc2ccc(-c3ccc(N)cc3)cc21` (racemic), the half-maximal inhibitory concentration (IC50) in assay [1] was 22.3 µM.
As for `CCOC(=O)CC1C(C(=O)OC)=C(N)Oc2ccc(-c3cc(OC)cc(OC)c3)cc21` (racemic), in [1], the IC50 was 10.8 µM.
The same measure, in the same setting: with `CCOC(=O)CC1C(C(=O)OCC)=C(N)Oc2ccc(-c3cc(F)cc(F)c3)cc21` (racemic) the figure was 35.9 µM.
On the same count and under the same terms, with `CCOC(=O)CC1C(C(=O)OCC)=C(N)Oc2ccc(-c3ccc(F)cc3)cc21` (racemic) the figure was 72.1 µM; with `C#CCOC(=O)CC1C(C(=O)OCC#C)=C(N)Oc2ccc(-c3cccc(NC(=O)CCl)c3)cc21` (racemic), 5.3 µM.
Regarding `CCOC(=O)CC1C(C(=O)OCC)=C(N)Oc2ccc(-c3cccs3)cc21` (racemic), the IC50 in assay [1] was above 80 µM.
Same read-out and setting: with `C#CCOC(=O)CC1C(C(=O)OCC#C)=C(N)Oc2ccc(-c3cccc(N(C)C)c3)cc21` (racemic) the figure was 12 µM.
Still for that read-out and setting: with `CCOC(=O)CC1C(C#N)=C(N)Oc2ccc(-c3cc(OC)cc(OC)c3)cc21` (racemic) the figure was 19.6 µM; with `CCOC(=O)CC1C(C(=O)OCC)=C(N)Oc2ccc(-c3cncnc3)cc21` (racemic), 37.9 µM; with `CCOC(=O)CC1C(C(=O)OCC)=C(N)Oc2ccc(-c3ccccn3)cc21` (racemic), 76.9 µM.
With `COc1cc([C@@H]2c3cc4c(cc3[C@@H](O[C@@H]3O[C@@H]5CO[C@@H](C)O[C@H]5[C@H](O)[C@H]3O)[C@H]3COC(=O)[C@H]23)OCO4)cc(OC)c1O` [ETOPOSIDE], the “Ratio IC50” value in [2] is given as above 1000; in [3], above 50; in assay [4], above 50; in assay [12], 8.6; in assay [5] it was above 200; in assay [7], 9. Further, the “Ratio IC50” value was above 15 in [9], above 10 in assay [10] and 2.5 in [11]. The IC50 came out at 0.24 µM in assay [6], 2.3 µM in assay [8] and 0.11 µM in assay [1].
As to `CCOC(=O)CC1C(C(=O)OCC)=C(N)Oc2ccc(-c3ccncc3)cc21` (racemic), in [1], the 50% inhibitory concentration (IC50) was 10.2 µM.
Take `CC[C@]1(O)C[C@H]2CN(CCc3c([nH]c4ccccc34)[C@@](C(=O)OC)(c3cc4c(cc3OC)N(C=O)[C@H]3[C@@](O)(C(=O)OC)[C@H](OC(C)=O)[C@]5(CC)C=CCN6CC[C@]43[C@@H]65)C2)C1` [VINCRISTINE]: the “Ratio IC50” value in [2] is listed as above 1000; in assay [4], 1; in assay [12], above 1000; in assay [5], above 1000; in [7], 1; in [9], above 1000. In addition, the “Ratio IC50” value in [10] and in assay [11] was 1 in each case. The IC50 stood at 0.00017 µM in assay [6], 0.0001 µM in assay [8] and 6e-05 µM in assay [1].
Turning to `C/C=C(/C)C(=O)O[C@H]1C(C)=C2[C@H]([C@@H]1OC(=O)CCCCCCC)[C@@](C)(OC(C)=O)C[C@H](OC(=O)CCC)[C@@]1(O)[C@H]2OC(=O)[C@@]1(C)O` [THAPSIGARGIN], the “Ratio IC50” value in [2] was above 10; in assay [3] it was above 50; in [4] it was 1; in [12], 7.7; in [5] it was above 50; in [7], 0.02. In addition, the “Ratio IC50” value in assay [9] was determined as 4.2; in [10], 1; in assay [11], 1.45. The IC50 in assay [6] was 0.27 µM; in assay [8], 0.17 µM; in assay [1], 0.007 µM.
Take `O=C1c2c(O)ccc(O)c2C(=O)c2c(NCCNCCO)ccc(NCCNCCO)c21` [MITOXANTRONE]: the “Ratio IC50” value is above 10 in assay [2]; above 10 in assay [3]; above 30 in assay [4]; 2.3 in [12]; above 20 in assay [5]; above 20 in [7]. Besides, the “Ratio IC50” value in assay [9] was found to be 5.1; in assay [10], 2.4; in assay [11] it was 3. For the same compound, the IC50 in [6] turned out to be 0.036 µM; in assay [8] it was 0.51 µM; in [1] it was 0.016 µM.
As for `COc1cc(OC)cc(-c2ccc3c(c2)C(CC(=O)OCC2CO2)C(C(=O)OCC2CO2)=C(N)O3)c1` (racemic), the IC50 in assay [1] is above 80 µM.
In the case of `CCOC(=O)CC1C(C(=O)OCC)=C(N)Oc2ccc(-c3cccc(NC)c3)cc21` (racemic), the IC50 in [1] turned out to be 7.45 µM.
As for `C#CCOC(=O)CC1C(C#N)=C(N)Oc2ccc(-c3cccc(N)c3)cc21` (racemic), the IC50 in assay [1] came to 43.9 µM.
Same read-out and setting: with `C#CCOC(=O)CC1C(C(=O)OCC)=C(N)Oc2ccc(-c3cccc(N)c3)cc21` (racemic) the figure was 3.4 µM.
On the same count and under the same terms, with `C#CCOC(=O)CC1C(C(=O)OCC#C)=C(N)Oc2ccc(-c3cccc(NCCO)c3)cc21` (racemic) the figure was 0.63 µM; with `C#CCOC(=O)CC1C(C(=O)OCC)=C(N)Oc2ccc(-c3ccc(N)cc3)cc21` (racemic), 10.5 µM; with `CCOC(=O)CC1C(c2nc(-c3ccc(OC)cc3)no2)=C(N)Oc2ccc(-c3cc(OC)cc(OC)c3)cc21` (racemic), above 80 µM.
The same measure, in the same setting: with `C#CCOC(=O)CC1C(C(=O)OCC#C)=C(N)Oc2ccc(-c3cccc(-n4cnnn4)c3)cc21` (racemic) the figure was 1.62 µM.
Turning to `CCOC(=O)CC1C(C(=O)OCC)=C(N)Oc2ccc(-c3cccc(F)c3)cc21` (racemic), the IC50 in [1] came to 76.4 µM.
`Nc1ccn([C@@H]2O[C@H](CO)[C@@H](O)[C@@H]2O)c(=O)n1` [CYTARABINE]: the “Ratio IC50” value was determined as 7 in assay [2]; 6.5 in assay [4]; 1 in [12]; 7.5 in [5]; 0.4 in assay [7]; 1.5 in assay [9]. For the same compound, the “Ratio IC50” value in assay [10] is on record as 0.1; in assay [11], 4.1. Further, the results for the half-inhibitory concentration (IC50) in assay [6], in [8] and in assay [1] were 0.006 µM, 14 µM and 0.049 µM, respectively.
Consider `CCOC(=O)CC1C(C(=O)OCC)=C(N)Oc2ccc(-c3cc(OC)cc(OC)c3)cc21` (racemic), for which the IC50 in assay [1] came out at 10.7 µM.
Still for that read-out and setting: with `CCOC(=O)CC1C(C(=O)OCC)=C(N)Oc2ccc(-c3cccnc3)cc21` (racemic) the figure was 21.5 µM.
Same read-out and setting: with `COC(=O)CC1C(C(=O)OC)=C(N)Oc2ccc(-c3cc(OC)cc(OC)c3)cc21` (racemic) the figure was 2.42 µM; with `CCOC(=O)CC1C(C(=O)OCC)=C(N)Oc2ccc(-c3ccnc(OC)c3)cc21` (racemic), 10.2 µM; with `CCOC(=O)CC1C(C(=O)OCC)=C(N)Oc2ccc(-c3ccc(F)cc3F)cc21` (racemic), 76.6 µM.
On the same count and under the same terms, with `CCOC(=O)CC1C(C(=O)OCC)=C(N)Oc2ccc(-c3ccco3)cc21` (racemic) the figure was above 80 µM; with `C#CCOC(=O)CC1C(C(=O)OCC#C)=C(N)Oc2ccc(-c3ccc(N(C)C)cc3)cc21` (racemic), 2.56 µM.
As to `C#CCOC(=O)CC1C(C(=O)OCC#C)=C(N)Oc2ccc(-c3cccc(NC)c3)cc21` (racemic), in assay [1], the IC50 was 0.88 µM.
On the same count and under the same terms, with `C#CCOC(=O)CC1C(C(=O)OCC#C)=C(N)Oc2ccc(-c3cccc(NCC)c3)cc21` (racemic) the figure was 1.86 µM.
Consider `C#CCOC(=O)CC1C(C(=O)OCC#C)=C(N)Oc2ccc(-c3ccc(NC)cc3)cc21` (racemic), for which the half-maximal inhibitory concentration (IC50) in [1] was determined as 2.45 µM.
